A selection: hits, their analogues and other compounds. The true share with any hit is near 4.1%.
KCNQ1 block: blocks the human KCNQ1 potassium channel; 1.3% of 310,000 active; P51787; CHO-K1 KCNQ1, FluxOR thallium flux fluorescence; stronger effect = higher value; B-score at 10 µM;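 active means compounds whose thallium flux B-score, printed positive for inhibition, exceeds three library SD while starting fluorescence stays within three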;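 further: channel opened by potassium depolarization with thallium stimulus after 20 min compound exposure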
Cl transport mod: KCC2 (human) Cl- transport modulation; Q9H2X9; KCC2 cells, thallium flux FluoZin-2 fluorescence; B-score of Tl+ flux slope (higher = more flux/activation; lower = inhibition) at 10 µM; 2.2% of 190,000 active;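 active means thallium flux slope and its plate-corrected score both differing from the plate sample mean at a set confidence after two filtering rounds, in either direction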;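 further: slope of fluorescence scaled to starting intensity during 10 to 20 s after thallium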
KCNK3 block: human KCNK3 channel inhibition, primary screen; CHO-KCNK3 thallium flux, FluxOR fluorescence; stronger effect = lower value; B-score at 10 µM; 0.84% of 340,000 active;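 active means B-score under library mean minus 4 SD, starting fluorescence ratio at most library mean plus 5 SD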;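 further: more negative B-score means stronger inhibition of thallium flux through KCNK3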
Target sequence (O14649 whole entry, looked up): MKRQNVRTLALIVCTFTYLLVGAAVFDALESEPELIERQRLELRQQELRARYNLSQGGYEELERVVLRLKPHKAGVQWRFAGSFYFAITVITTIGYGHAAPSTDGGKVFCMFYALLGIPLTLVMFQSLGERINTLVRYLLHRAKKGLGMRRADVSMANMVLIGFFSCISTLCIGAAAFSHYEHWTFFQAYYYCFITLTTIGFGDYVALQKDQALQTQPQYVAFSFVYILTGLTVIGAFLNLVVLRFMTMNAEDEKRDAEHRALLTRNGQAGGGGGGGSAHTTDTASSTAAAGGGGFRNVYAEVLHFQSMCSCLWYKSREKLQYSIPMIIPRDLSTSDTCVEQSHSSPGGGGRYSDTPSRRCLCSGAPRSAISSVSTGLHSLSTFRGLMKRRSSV
KCNQ1 act: human KCNQ1 channel potentiation or activation | P51787 | CHO-K1 KCNQ1, thallium flux FluxOR fluorescence; stronger effect = higher value | B-score at 10 µM | 0.35% of 310,000 active | AID 2648;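 active means fluorescence ratio B-score, a plate-corrected score, at least three library SD, with initial intensity B-score within 5 SD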
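Schedule – 37 °C overnight plating, 90-min dark dye load, 20-min compound pretreatment · System – stable KCNQ1 CHO-K1 line · Probe or stimulus – thallium- and potassium-containing depolarizing buffer · Measured by – kinetic FluxOR fluorescence, 10 s baseline plus 110 s post-stimulus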
KCNK9 inh: inhibitors of human KCNK9 two-pore domain potassium channel; Q9NPC2; HEK293 KCNK9, FluxOR thallium flux fluorescence; stronger effect = lower value; B-score at 10 µM; 1.2% of 310,000 active; AID 488922;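 active means ratio B-score over 3 SD below the library mean, with starting fluorescence within 5 SD of its mean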;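 further: negative B-score means less thallium flux so channel inhibition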
hERG protect: hERG (human) protection from proarrhythmic block; Q12809; 0.51% of 310,000 active; AID 1511; activation (rescue from dofetilide block), less the hit threshold, % at 10 µM; CHO-hERG, FluxOR thallium flux, dofetilide IC70 present;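 active means activation above the mean of controls blocked by dofetilide plus 5 SD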;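 further: thallium influx through hERG after potassium depolarization seen as dye fluorescence rise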
KCC2 secondary: KCC2 (human) modulation, secondary assay; HEK293-KCC2, thallium flux, FluoZin2 fluorescence; stronger effect = higher value; 15% of 3,700 active; AID 1713; normalised thallium flux (F/F0 slope) at 10 µM; shares compounds with Cl transport mod;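 active means thallium flux slope above the same plate's solvent-only control mean plus 3 SD; inconclusive means the two replicate wells disagree; inactive means no significant difference from solvent-only control wells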
KCC2 bumet counter: thallium flux persisting under bumetanide in KCC2 cells, counter-screen secondary assay; shares compounds with Cl transport mod; HEK293-KCC2 + bumetanide/ouabain, thallium flux FluoZin2; stronger effect = higher value; normalized thallium flux at 10 µM; 49% of 3,700 active;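 active means thallium entry rate above the same plate's blocked-transporter control wells by more than 3 SD; inconclusive means the two repeat wells disagree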;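 further: raw slope of fluorescence over initial fluorescence between 10 and 20 s after thallium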
KCC2 secondary2: confirmation of human KCC2 transport modulators; normalized thallium flux at 10 µM; shares compounds with Cl transport mod; HEK293-KCC2, thallium flux FluoZin2 fluorescence; actives lie on both sides; F/F0 rise rate, 10–20 s post-thallium; 23% of 3,700 active;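 active means thallium flux slope more than 3 SD above or below the plate's solvent-only control mean, mostly below; inconclusive means the two repeat wells disagreed; inactive means no significant shift from solvent-only controls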;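 further: raw slope with 0.1% DMSO as baseline and bumetanide as block control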
HEK counter1: counter-screen for KCC2 modulators: effect in parental HEK293 cells; shares compounds with Cl transport mod; thallium flux FluoZin2, ouabain; baseline-ratio fluorescence slope, 10–20 s after thallium; thallium flux rate (normalised fluorescence) at 10 µM; 46% of 3,700 active; AID 1716;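 active means thallium flux rate significantly above the same plate's solvent-only control wells, beyond their mean plus 3 SD; inconclusive means the two replicate wells gave conflicting results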
KCC2 retest ouab: KCC2 (human) modulation, ouabain retest; shares compounds with Cl transport mod; raw Tl+ flux slope (below DMSO = inhibition, above = activation) at 10 µM; 48% of 3,700 active; HEK293-KCC2, thallium flux FluoZin2 fluorescence; bidirectional: low = inhibitor, high = activator; AID 1717;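 active means thallium flux slope beyond 3 SD from same-plate DMSO control mean in most replicates, usually higher, sometimes lower; inconclusive means repeat tests gave conflicting results; inactive means no significant difference from controls in most replicates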;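 further: slope of initial-normalized fluorescence between seconds 10 and 20 after thallium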
HEK293 Tl flux2: acts in parental HEK cells, second KCC2 counter-screen; 33% of 3,700 active; shares compounds with Cl transport mod; HEK293 parental, thallium flux FluoZin-2 fluorescence slope; thallium flux slope at 10 µM;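 active means thallium flux slope above the same plate's solvent-control mean plus 3 SD in both duplicate wells; inconclusive means duplicate wells that disagreed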;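 further: run without ouabain in cells lacking the KCC2 cotransporter; slope of fluorescence scaled to its starting value between 10 and 20 s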
Starred values were filed as active, the others as inactive.

`COC(=O)c1ccccc1NC(=S)NC(=O)c1ccccc1C` gave KCNQ1 block inactive, Cl transport mod 4.7*, KCNK3 block inactive, KCNQ1 act inactive, KCNK9 inh inactive, hERG protect -8, KCC2 secondary 0.01, KCC2 bumet counter 0.04*, KCC2 secondary2 0.03, HEK counter1 0.013*, KCC2 retest ouab inconclusive and HEK293 Tl flux2 inconclusive.
`O=C(NC(=S)N(CC1CCC1)CC1CCCO1)c1cccc([N+](=O)[O-])c1` (configuration not stated) gave KCNQ1 block inactive, Cl transport mod 99*, KCNK3 block inactive, KCNQ1 act 16*, KCNK9 inh inactive, hERG protect 7.9*, KCC2 secondary 0.043*, KCC2 bumet counter 0.089*, KCC2 secondary2 0.045*, HEK counter1 0.077*, KCC2 retest ouab 0.075* and HEK293 Tl flux2 0.032*.
For C=CCn1c(O)c(N=NC(=S)Nc2cccc(OC)c2)c2ccccc21 the results were KCNQ1 block inactive, Cl transport mod 71*, KCNK3 block inactive, KCNQ1 act 8*, KCNK9 inh inactive, hERG protect 25*, KCC2 secondary 0.02*, KCC2 bumet counter 0.11*, KCC2 secondary2 0.031, HEK counter1 0.041*, KCC2 retest ouab 0.052* and HEK293 Tl flux2 0.013*.
`Oc1csc(Cc2nc(-c3ccc4ccccc4c3)cs2)n1` gave KCNQ1 block inactive, KCNK3 block inactive, KCNQ1 act inactive, KCNK9 inh inactive, hERG protect -16, KCC2 secondary 0.016, KCC2 bumet counter inconclusive, KCC2 secondary2 0.027, HEK counter1 0.0073, KCC2 retest ouab 0.016 and HEK293 Tl flux2 0.01.
Screening CCN(CC)CC(=O)Nc1sc(C)cc1C(=O)c1ccccc1 returned KCNQ1 block inactive, KCNK3 block inactive, KCNQ1 act inactive, KCNK9 inh inactive and hERG protect -6.
For CCCN1CCN(C(=O)Nc2ccc(C(=O)OCC)cc2)CC1 the results were KCNQ1 block inactive, Cl transport mod 0.88, KCNK3 block inactive, KCNQ1 act inactive, KCNK9 inh inactive and hERG protect -12.
For CCOC(=O)c1c(N2C(=O)Nc3cc(Cl)c(Cl)cc3N2O)sc2c1CCCCC2 the results were Cl transport mod -5.2*, KCNK3 block inactive, KCC2 secondary 0.0085, KCC2 bumet counter 0.013*, KCC2 secondary2 0.029, HEK counter1 0.0076, KCC2 retest ouab inconclusive and HEK293 Tl flux2 0.0099.
For Cc1[nH][nH]c(=O)c1C(c1ccc(-c2ccc(F)cc2)o1)c1c(C)[nH][nH]c1=O the results were KCNQ1 block inactive, Cl transport mod -5.2*, KCNK3 block inactive, KCNQ1 act 9*, KCNK9 inh inactive, hERG protect -15, KCC2 secondary 0.017, KCC2 bumet counter 0.0046, KCC2 secondary2 0.025*, HEK counter1 0.0074, KCC2 retest ouab 0.013 and HEK293 Tl flux2 0.011.
`COc1ccc(-n2ncc3c2CC(C)(C)CC3NC(=O)CCN2CCCCC2=O)cc1` (configuration not stated) gave KCNQ1 block inactive, KCNK3 block inactive, KCNQ1 act inactive, KCNK9 inh inactive and hERG protect -7.
Screening CNC(=O)c1sccc1-n1cccc1 returned KCNQ1 block inactive, Cl transport mod 1.1, KCNK3 block inactive, KCNQ1 act inactive, KCNK9 inh inactive and hERG protect -4.

Screens as filed in PubChem.
